Measurements reported in ChEMBL document CHEMBL3112486, “Novel class of benzoic acid ester derivatives as potent PDE4 inhibitors for inhaled administration in the treatment of respiratory diseases” (J Med Chem, 2014).

Each compound was assayed against T1, Phosphodiesterase 4 (Homo sapiens, UniProt P27815+Q08499+Q07343+Q08493) (assay: Inhibition of PDE4 activity in human PBMC assessed as inhibition of LPS-induced TNFalpha release after 18 hrs by ELISA). Settings: not given.
In short: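 Human PBMCs plated at 10^5 cells/well in RPMI 1640 without phenol red plus 10% FBS, at 37 °C, 5% CO2. Compound added at 10^-15 to 10^-6 M (final DMSO 0.2%), with E. coli LPS at 3 ng/mL final, for 18 h. TNFα in supernatant measured by paired-antibody ELISA. IC50 from four-parameter logistic nonlinear regression, reported with 95% confidence intervals.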

IC50	SMILES
1.85 nM	COc1ccc(C(=O)O[C@@H](Cc2c(Cl)c[n+]([O-])cc2Cl)c2ccc(OC(F)F)c(OCC3CC3)c2)cc1S(=O)(=O)N(C)C
> 60 nM	COc1ccc(NS(C)(=O)=O)c(C(=O)O[C@@H](Cc2c(Cl)c[n+]([O-])cc2Cl)c2ccc(OC(F)F)c(OCC3CC3)c2)c1
0.25 nM	CNS(=O)(=O)c1cc(C(=O)O[C@@H](Cc2c(Cl)c[n+]([O-])cc2Cl)c2ccc(OC(F)F)c(OCC3CC3)c2)ccc1OC
0.21 nM	CC(=O)Nc1ccc(C(=O)O[C@@H](Cc2c(Cl)c[n+]([O-])cc2Cl)c2ccc(OC(F)F)c(OCC3CC3)c2)cc1OCC1CC1
1.96 nM	CS(=O)(=O)Nc1ccc(C(=O)O[C@@H](Cc2c(Cl)c[n+]([O-])cc2Cl)c2ccc(OC(F)F)c(OCC3CC3)c2)c(OCC2CC2)c1
0.92 nM	CS(=O)(=O)Nc1cc(OCC2CC2)cc(C(=O)O[C@@H](Cc2c(Cl)c[n+]([O-])cc2Cl)c2ccc(OC(F)F)c(OCC3CC3)c2)c1
2.1 nM	N#Cc1ccc(C(=O)O[C@@H](Cc2c(Cl)c[n+]([O-])cc2Cl)c2ccc(OC(F)F)c(OCC3CC3)c2)cc1
0.63 nM	CN(C)c1ccc(C(=O)O[C@@H](Cc2c(Cl)c[n+]([O-])cc2Cl)c2ccc(OC(F)F)c(OCC3CC3)c2)cc1OCC1CC1
0.12 nM	CS(=O)(=O)Nc1cc(C(=O)O[C@@H](Cc2c(Cl)c[n+]([O-])cc2Cl)c2ccc(OC(F)F)c(OCC3CC3)c2)ccc1OCC1CC1
1.36 nM	COc1ccc(C(=O)O[C@@H](Cc2c(Cl)c[n+]([O-])cc2Cl)c2ccc(OC(F)F)c(OCC3CC3)c2)cc1Oc1ccccc1
0.89 nM	COc1ccc(NS(C)(=O)=O)cc1C(=O)O[C@@H](Cc1c(Cl)c[n+]([O-])cc1Cl)c1ccc(OC(F)F)c(OCC2CC2)c1
0.43 nM	COc1cc(NS(C)(=O)=O)ccc1C(=O)O[C@@H](Cc1c(Cl)c[n+]([O-])cc1Cl)c1ccc(OC(F)F)c(OCC2CC2)c1
1.1 nM	O=C(O[C@@H](Cc1c(Cl)c[n+]([O-])cc1Cl)c1ccc(OC(F)F)c(OCC2CC2)c1)c1ccc(OC(F)F)c(OCC2CC2)c1
4.9 nM	CS(=O)(=O)Nc1ccc(OCC2CC2)c(C(=O)O[C@@H](Cc2c(Cl)c[n+]([O-])cc2Cl)c2ccc(OC(F)F)c(OCC3CC3)c2)c1
21 nM	O=C(O[C@@H](Cc1c(Cl)c[n+]([O-])cc1Cl)c1ccc(OC(F)F)c(OCC2CC2)c1)c1ccc(C(F)(F)F)cc1
0.69 nM	O=C(O[C@@H](Cc1c(Cl)c[n+]([O-])cc1Cl)c1ccc(OC(F)F)c(OCC2CC2)c1)c1ccc([N+](=O)[O-])c(OCC2CC2)c1
0.67 nM	COc1ccc(C(=O)O[C@@H](Cc2c(Cl)c[n+]([O-])cc2Cl)c2ccc(OC(F)F)c(OCC3CC3)c2)cc1NC(C)=O
0.96 nM	COc1ccc(C(=O)O[C@@H](Cc2c(Cl)c[n+]([O-])cc2Cl)c2ccc(OC(F)F)c(OCC3CC3)c2)cc1OC(C)=O
0.96 nM	Cc1ccc(C(=O)O[C@@H](Cc2c(Cl)c[n+]([O-])cc2Cl)c2ccc(OC(F)F)c(OCC3CC3)c2)cc1NS(C)(=O)=O
1.85 nM	O=C(O[C@@H](Cc1c(Cl)c[n+]([O-])cc1Cl)c1ccc(OC(F)F)c(OCC2CC2)c1)c1ccc(Cl)cc1
> 60 nM	COc1cccc(NS(C)(=O)=O)c1C(=O)O[C@@H](Cc1c(Cl)c[n+]([O-])cc1Cl)c1ccc(OC(F)F)c(OCC2CC2)c1
0.34 nM	O=C(O[C@@H](Cc1c(Cl)c[n+]([O-])cc1Cl)c1ccc(OC(F)F)c(OCC2CC2)c1)c1ccc(NS(=O)(=O)C2CC2)c(OCC2CC2)c1
1.71 nM	O=C(O[C@@H](Cc1c(Cl)c[n+]([O-])cc1Cl)c1ccc(OC(F)F)c(OCC2CC2)c1)c1ccccc1
0.06 nM	COc1ccc(C(=O)O[C@@H](Cc2c(Cl)c[n+]([O-])cc2Cl)c2ccc(OC(F)F)c(OCC3CC3)c2)cc1NS(C)(=O)=O
0.85 nM	O=C(O[C@@H](Cc1c(Cl)c[n+]([O-])cc1Cl)c1ccc(OC(F)F)c(OCC2CC2)c1)c1ccc(O)c(OCC2CC2)c1
0.69 nM	O=C(O[C@@H](Cc1c(Cl)c[n+]([O-])cc1Cl)c1ccc(OC(F)F)c(OCC2CC2)c1)c1ccc(CO)c(OCC2CC2)c1

These compounds were tested against T1, Phosphodiesterase 4 (assay: Inhibition of PDE4 isolated from human U937 cells assessed as […] by LANCE assay). Settings: u-937.
Format: cell-free

IC50	SMILES
0.03 nM	COc1ccc(C(=O)O[C@@H](Cc2c(Cl)c[n+]([O-])cc2Cl)c2ccc(OC(F)F)c(OCC3CC3)c2)cc1S(=O)(=O)N(C)C
0.4 nM	COc1ccc(NS(C)(=O)=O)c(C(=O)O[C@@H](Cc2c(Cl)c[n+]([O-])cc2Cl)c2ccc(OC(F)F)c(OCC3CC3)c2)c1
0.03 nM	CNS(=O)(=O)c1cc(C(=O)O[C@@H](Cc2c(Cl)c[n+]([O-])cc2Cl)c2ccc(OC(F)F)c(OCC3CC3)c2)ccc1OC
0.24 nM	CC(=O)Nc1ccc(C(=O)O[C@@H](Cc2c(Cl)c[n+]([O-])cc2Cl)c2ccc(OC(F)F)c(OCC3CC3)c2)cc1OCC1CC1
0.26 nM	CS(=O)(=O)Nc1ccc(C(=O)O[C@@H](Cc2c(Cl)c[n+]([O-])cc2Cl)c2ccc(OC(F)F)c(OCC3CC3)c2)c(OCC2CC2)c1
0.06 nM	CS(=O)(=O)Nc1cc(OCC2CC2)cc(C(=O)O[C@@H](Cc2c(Cl)c[n+]([O-])cc2Cl)c2ccc(OC(F)F)c(OCC3CC3)c2)c1
0.41 nM	N#Cc1ccc(C(=O)O[C@@H](Cc2c(Cl)c[n+]([O-])cc2Cl)c2ccc(OC(F)F)c(OCC3CC3)c2)cc1
0.31 nM	CN(C)c1ccc(C(=O)O[C@@H](Cc2c(Cl)c[n+]([O-])cc2Cl)c2ccc(OC(F)F)c(OCC3CC3)c2)cc1OCC1CC1
0.13 nM	CS(=O)(=O)Nc1cc(C(=O)O[C@@H](Cc2c(Cl)c[n+]([O-])cc2Cl)c2ccc(OC(F)F)c(OCC3CC3)c2)ccc1OCC1CC1
0.21 nM	COc1ccc(C(=O)O[C@@H](Cc2c(Cl)c[n+]([O-])cc2Cl)c2ccc(OC(F)F)c(OCC3CC3)c2)cc1Oc1ccccc1
0.04 nM	COc1ccc(NS(C)(=O)=O)cc1C(=O)O[C@@H](Cc1c(Cl)c[n+]([O-])cc1Cl)c1ccc(OC(F)F)c(OCC2CC2)c1
0.06 nM	COc1cc(NS(C)(=O)=O)ccc1C(=O)O[C@@H](Cc1c(Cl)c[n+]([O-])cc1Cl)c1ccc(OC(F)F)c(OCC2CC2)c1
0.22 nM	O=C(O[C@@H](Cc1c(Cl)c[n+]([O-])cc1Cl)c1ccc(OC(F)F)c(OCC2CC2)c1)c1ccc(OC(F)F)c(OCC2CC2)c1
0.4 nM	CS(=O)(=O)Nc1ccc(OCC2CC2)c(C(=O)O[C@@H](Cc2c(Cl)c[n+]([O-])cc2Cl)c2ccc(OC(F)F)c(OCC3CC3)c2)c1
0.2 nM	O=C(O[C@@H](Cc1c(Cl)c[n+]([O-])cc1Cl)c1ccc(OC(F)F)c(OCC2CC2)c1)c1ccc(C(F)(F)F)cc1
0.21 nM	O=C(O[C@@H](Cc1c(Cl)c[n+]([O-])cc1Cl)c1ccc(OC(F)F)c(OCC2CC2)c1)c1ccc([N+](=O)[O-])c(OCC2CC2)c1
0.08 nM	COc1ccc(C(=O)O[C@@H](Cc2c(Cl)c[n+]([O-])cc2Cl)c2ccc(OC(F)F)c(OCC3CC3)c2)cc1NC(C)=O
0.05 nM	COc1ccc(C(=O)O[C@@H](Cc2c(Cl)c[n+]([O-])cc2Cl)c2ccc(OC(F)F)c(OCC3CC3)c2)cc1OC(C)=O
0.03 nM	Cc1ccc(C(=O)O[C@@H](Cc2c(Cl)c[n+]([O-])cc2Cl)c2ccc(OC(F)F)c(OCC3CC3)c2)cc1NS(C)(=O)=O
0.16 nM	O=C(O[C@@H](Cc1c(Cl)c[n+]([O-])cc1Cl)c1ccc(OC(F)F)c(OCC2CC2)c1)c1ccc(Cl)cc1
6.83 nM	COc1cccc(NS(C)(=O)=O)c1C(=O)O[C@@H](Cc1c(Cl)c[n+]([O-])cc1Cl)c1ccc(OC(F)F)c(OCC2CC2)c1
0.15 nM	O=C(O[C@@H](Cc1c(Cl)c[n+]([O-])cc1Cl)c1ccc(OC(F)F)c(OCC2CC2)c1)c1ccc(NS(=O)(=O)C2CC2)c(OCC2CC2)c1
0.072 nM	O=C(O[C@@H](Cc1c(Cl)c[n+]([O-])cc1Cl)c1ccc(OC(F)F)c(OCC2CC2)c1)c1ccccc1
0.04 nM	COc1ccc(C(=O)O[C@@H](Cc2c(Cl)c[n+]([O-])cc2Cl)c2ccc(OC(F)F)c(OCC3CC3)c2)cc1NS(C)(=O)=O
0.04 nM	O=C(O[C@@H](Cc1c(Cl)c[n+]([O-])cc1Cl)c1ccc(OC(F)F)c(OCC2CC2)c1)c1ccc(O)c(OCC2CC2)c1
0.08 nM	O=C(O[C@@H](Cc1c(Cl)c[n+]([O-])cc1Cl)c1ccc(OC(F)F)c(OCC2CC2)c1)c1ccc(CO)c(OCC2CC2)c1
